From ChEMBL document CHEMBL5329172, “Chloroacetamide fragment library screening identifies new scaffolds for covalent inhibition of the TEAD·YAP1 interaction” (RSC Med Chem, 2023) come the findings set out here.

The source made the active and inactive calls. The calls are words filed in the database; no cut-off is given here.

For assay [1], the target named is T1, YAP1-TEAD4 (Homo sapiens) (UniProt P46937+Q15561). As to the kind of experiment: Covalent inhibition of GST-tagged TEAD4 (217 to 434 residues) (unknown origin) expressed in Escherichia coli BL21 (DE3) cells/FAM-labelled YAP1 (60 to 99 residues)(unknown origin) protein-protein interaction assessed as additional protein-compound adduct formation at 100 uM incubated for 24 hrs at 4 degree C followed by mass spectrometry analysis. In a few lines:
(§1)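 Intact-protein MS: 2.5 μM protein (TEAD4 217–434 with GST cleaved, TEAD4C367S, TEAD1 209–426, TEAD2 217–447 or TEAD3 210–427) incubated with 100 μM compound in PBS for 24 h at 4 °C. Samples were centrifuged to remove precipitate, desalted on a C3 reverse-phase column with a water/acetonitrile 0.1% formic acid gradient, and masses were read by Q-TOF. Adduct peaks were reported as percent.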

In assay [2] the target is T1, YAP1-TEAD4 (Homo sapiens). As to the kind of experiment: Inhibition of GST-tagged TEAD4 (217 to 434 residues) (unknown origin) expressed in Escherichia coli BL21 (DE3) cells/FAM-labelled YAP1 (60 to 99 residues)(unknown origin) protein-protein interaction assessed maximum inhibition preincubated for 6 hrs at 4 degree C with TEAD4 followed by fluorescent labelled YAP1 addition by fluorescence polarization assay. Summed up: (§2)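 Time-course FP: 64 nM TEAD4 was preincubated with varying compound concentrations for 0.5, 6, 24 or 48 h at 4 °C in PBS with 0.01% Triton X-100. 16 nM FAM-YAP1 60–99 peptide was then added and polarization read at 485/535 nm, n = 2. Inhibition was taken relative to no-compound and no-protein controls.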

Assay [3] is filed under the species Homo sapiens. As to the kind of experiment: Covalent inhibition of GST-tagged TEAD4 C367S mutant (unknown origin) expressed in Escherichia coli BL21 (DE3)/FAM-labelled YAP1 (60 to 99 residues)(unknown origin) protein-protein interaction assessed as protein-compound adduct formation at 100 uM incubated for 24 hrs at 4 degree C followed by mass spectrometry analysis. In a few lines: as §1

The target in assay [4] is T2, TEAD2-YAP1 (Homo sapiens) (UniProt P46937+Q15562). The experiment in a line: Inhibition of TEAD2 (217 to 447 residues) (unknown origin) expressed in Escherichia coli BL21 (DE3) cells/FAM-labelled YAP1 (60 to 99 residues)(unknown origin) protein-protein interaction preincubated for 24 hrs at 4 degree C with compound followed by fluorescent labelled YAP1 addition by fluorescence polarization assay. Summed up: (§3)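 FP: 64 nM TEAD4, TEAD4C367S, TEAD2 or TEAD3, or 250 nM TEAD1, was preincubated with compound for 24 h at 4 °C in PBS with 0.01% Triton X-100. FAM-YAP1 60–99 peptide (disulfide-crosslinked) was then added at 16 nM final. Polarization was read at ex 485/em 535 nm. Percent inhibition was taken relative to no-compound and no-protein controls. The single-point primary screen used 50 μM.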
T2 sequence (P46937 whole entry, looked up, the tested form may be a part): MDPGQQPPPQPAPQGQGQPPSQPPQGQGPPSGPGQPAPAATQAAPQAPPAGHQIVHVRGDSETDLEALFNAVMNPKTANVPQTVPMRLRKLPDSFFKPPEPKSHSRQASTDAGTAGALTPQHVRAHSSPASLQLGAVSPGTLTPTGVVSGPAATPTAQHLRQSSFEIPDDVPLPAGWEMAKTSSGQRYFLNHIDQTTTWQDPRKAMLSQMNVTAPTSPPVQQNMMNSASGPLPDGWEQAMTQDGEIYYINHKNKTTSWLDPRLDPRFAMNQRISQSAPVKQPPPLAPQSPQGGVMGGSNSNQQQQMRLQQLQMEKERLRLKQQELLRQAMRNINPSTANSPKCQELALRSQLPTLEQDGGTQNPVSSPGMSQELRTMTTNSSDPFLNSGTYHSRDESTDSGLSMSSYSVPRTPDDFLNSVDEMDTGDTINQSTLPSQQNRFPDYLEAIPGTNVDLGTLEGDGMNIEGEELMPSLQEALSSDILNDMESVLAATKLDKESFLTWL
T2 sequence (Q15562 whole entry, looked up, the tested form may be a part): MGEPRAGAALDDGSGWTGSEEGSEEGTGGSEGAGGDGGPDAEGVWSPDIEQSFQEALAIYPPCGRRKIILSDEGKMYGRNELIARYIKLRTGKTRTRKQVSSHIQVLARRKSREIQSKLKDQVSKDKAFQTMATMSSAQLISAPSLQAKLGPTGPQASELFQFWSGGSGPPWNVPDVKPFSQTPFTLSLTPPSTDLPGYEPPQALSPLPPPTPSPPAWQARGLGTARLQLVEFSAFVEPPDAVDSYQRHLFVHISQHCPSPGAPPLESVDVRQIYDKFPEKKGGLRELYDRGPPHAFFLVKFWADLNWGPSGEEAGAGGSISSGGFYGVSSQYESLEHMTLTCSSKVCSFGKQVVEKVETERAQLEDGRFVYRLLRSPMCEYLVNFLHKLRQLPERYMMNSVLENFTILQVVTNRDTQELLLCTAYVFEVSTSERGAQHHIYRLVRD

The species entered for assay [5] is Homo sapiens. The experiment in a line: Inhibition of GST-tagged TEAD4 C367S mutant (unknown origin) expressed in Escherichia coli BL21 (DE3) cells/FAM-labelled YAP1 (60 to 99 residues)(unknown origin) protein-protein interaction preincubated for 24 hrs at 4 degree C with TEAD4 C367S mutant followed by fluorescent labelled YAP1 addition by fluorescence polarization assay. In a few lines: as §3

Assay [6] has as its system S2. The experiment in a line: Inhibition of uPAR (unknown origin) expressed in S2 cells/FAM-labelled alpha-helical peptide AE-147 (unknown origin) protein-protein interaction preincubated for 24 hrs at 4 degree C with uPAR followed by fluorescent labelled AE-147 addition by fluorescence polarization assay. The note with it: Homo sapiens. Summed up: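 Counter-screen FP: 250 nM uPAR lacking the GPI anchor (from S2 cells) was preincubated with compound for 24 h at 4 °C in PBS with 0.01% Triton X-100. AE-147-FAM peptide was then added at 100 nM final and polarization read at ex 485/em 535 nm.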
(In fluorescence polarisation assays a small probe gives low polarisation when free and higher when bound to something large.)

Assay [7] concerns the target T3, YAP1-TEAD4 (Homo sapiens, UniProt Q15561). The experiment in a line: Inhibition of GST-tagged TEAD4 (217 to 434 residues) (unknown origin) expressed in Escherichia coli BL21 (DE3) cells/FAM-labelled YAP1 (60 to 99 residues)(unknown origin) protein-protein interaction preincubated for 48 hrs at 4 degree C with TEAD4 followed by fluorescent labelled YAP1 addition by fluorescence polarization assay. In a few lines: as §2

Assay [8] deals with T3, YAP1-TEAD4. As to the kind of experiment: Inhibition of GST-tagged TEAD4 (217 to 434 residues) (unknown origin) expressed in Escherichia coli BL21 (DE3) cells/FAM-labelled YAP1 (60 to 99 residues)(unknown origin) protein-protein interaction preincubated for 6 hrs at 4 degree C with TEAD4 followed by fluorescent labelled YAP1 addition by fluorescence polarization assay. In a few lines:
as §2

The target in assay [9] is T1, YAP1-TEAD4 (Homo sapiens). As to the kind of experiment: Inhibition of GST-tagged TEAD4 (217 to 434 residues) (unknown origin) expressed in Escherichia coli BL21 (DE3) cells/FAM-labelled YAP1 (60 to 99 residues)(unknown origin) protein-protein interaction assessed maximum inhibition preincubated for 48 hrs at 4 degree C with TEAD4 followed by fluorescent labelled YAP1 addition by fluorescence polarization assay. Summed up:
as §2

The target in assay [10] is T2, TEAD2-YAP1 (Homo sapiens). As to the kind of experiment: Inhibition of TEAD2 (217 to 447 residues) (unknown origin) expressed in Escherichia coli BL21 (DE3) cells/FAM-labelled YAP1 (60 to 99 residues)(unknown origin) protein-protein interaction assessed as maximum inhibition at 50 uM preincubated for 24 hrs at 4 degree C with compound followed by fluorescent labelled YAP1 addition by fluorescence polarization assay. In a few lines: as §3

In assay [11] the target is T2, TEAD2-YAP1 (Homo sapiens). The experiment in a line: Covalent inhibition of TEAD2 (217 to 447 residues) (unknown origin) expressed in Escherichia coli BL21 (DE3) cells/FAM-labelled YAP1 (60 to 99 residues)(unknown origin) protein-protein interaction assessed as protein-compound adduct formation at 100 uM incubated for 24 hrs at 4 degree C followed by mass spectrometry analysis. Summed up:
as §1

The target of assay [12] is TEAD3-YAP1 (Homo sapiens) (UniProt P46937+Q99594). As to the kind of experiment: Covalent inhibition of TEAD3 (210 to 427 residues) (unknown origin) expressed in Escherichia coli BL21 (DE3) cells/FAM-labelled YAP1 (60 to 99 residues)(unknown origin) protein-protein interaction assessed as protein-compound adduct formation at 100 uM incubated for 24 hrs at 4 degree C followed by mass spectrometry analysis. Summed up: as §1
Chain of TEAD3-YAP1 (Homo sapiens) (P46937 whole entry, looked up, the tested form may be a part): as the sequence (P46937 whole entry, looked up, the tested form may be a part) above
Chain of TEAD3-YAP1 (Homo sapiens) (Q99594 whole entry, looked up, the tested form may be a part): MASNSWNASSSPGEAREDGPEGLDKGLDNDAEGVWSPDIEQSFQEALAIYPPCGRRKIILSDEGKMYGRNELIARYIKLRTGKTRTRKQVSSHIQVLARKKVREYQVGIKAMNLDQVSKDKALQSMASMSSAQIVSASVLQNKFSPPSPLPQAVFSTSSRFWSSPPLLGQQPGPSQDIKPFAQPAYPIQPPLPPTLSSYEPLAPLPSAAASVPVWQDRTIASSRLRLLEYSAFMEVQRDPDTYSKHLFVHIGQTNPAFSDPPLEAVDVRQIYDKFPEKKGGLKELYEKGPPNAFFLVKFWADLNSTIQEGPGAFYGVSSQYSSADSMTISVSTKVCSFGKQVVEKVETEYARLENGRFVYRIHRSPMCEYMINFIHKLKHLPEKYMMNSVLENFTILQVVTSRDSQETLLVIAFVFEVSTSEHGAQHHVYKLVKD

T3 sequence (P46937 whole entry, the tested form may be a part): as the sequence (P46937 whole entry, looked up, the tested form may be a part) above
T3 sequence (Q15561 whole entry, the tested form may be a part): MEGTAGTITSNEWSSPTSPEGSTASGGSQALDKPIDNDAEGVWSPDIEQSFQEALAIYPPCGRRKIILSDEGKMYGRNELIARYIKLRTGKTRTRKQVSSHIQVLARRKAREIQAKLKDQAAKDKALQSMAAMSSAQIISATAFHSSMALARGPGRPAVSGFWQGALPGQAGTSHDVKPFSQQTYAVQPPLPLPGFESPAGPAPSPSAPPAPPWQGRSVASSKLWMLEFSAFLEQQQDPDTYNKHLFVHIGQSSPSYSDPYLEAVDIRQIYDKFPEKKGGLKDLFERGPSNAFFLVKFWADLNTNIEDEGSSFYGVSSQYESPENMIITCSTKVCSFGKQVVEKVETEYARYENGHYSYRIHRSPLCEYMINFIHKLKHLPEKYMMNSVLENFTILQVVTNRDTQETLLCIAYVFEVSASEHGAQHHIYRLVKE

As a reminder, the IC50 is the point on the concentration scale where inhibition reaches its midpoint. Low values mean greater potency, high ones weaker potency. As to `O=C(NCCc1ccccc1)C(c1cccs1)N(C(=O)CCl)c1cccc(Cl)c1` (configuration not stated), in assay [1], the percent protein-compound adduct formation was found to be 17%. Besides, the Imax in [2] and in [9] was 37% each time. In addition, the inhibition entry in assay [3], in assay [4], in assay [5] and in assay [6] was “inactive” throughout. The IC50 in assay [7] was 0.9 µM; in [8], 4.6 µM.
Regarding `CCS(=O)(=O)Oc1ccc(CN(Cc2ccc(F)cc2)C(=O)CCl)cc1`, the percent protein-compound adduct formation in assay [1] was found to be 20%. Besides, the results for the Imax in assay [2], in assay [10] and in [9] were 38%, 22% and 38%, respectively. The inhibition result in assay [3], in assay [5] and in assay [6] was “inactive” throughout. The IC50 in [7] came to 5.3 µM; in assay [8], 54.5 µM.
For `Cc1ccc(C2=NN(C(=O)CCl)C(c3ccco3)C2)cc1` (configuration not stated), the Imax in assay [2] is 35%; in [10], 29%; in assay [9] it was 35%. Besides, the inhibition result in assay [11] was “Active”. In addition, the inhibition result in [3], in assay [5] and in assay [6] was “inactive” throughout. In addition, the IC50 is 1.4 µM in assay [7] and 5.9 µM in assay [8].
On to `COc1cccc(C2CC(Cc3cccs3)=NN2C(=O)CCl)c1OC` (configuration not stated), for which the results for the Imax in assay [2], in assay [10] and in assay [9] were 53%, 35% and 53%, respectively. For the same compound, the inhibition entry in [11] and in assay [12] was “Active” each time. Moreover, the inhibition entry in assay [3], in [5] and in [6] was “inactive” in each case. The IC50 in [7] amounted to 2.6 µM; in [8] it was 10.2 µM.
